Test results reported in ChEMBL document CHEMBL5030510, “Designed β-Hairpins Inhibit LDH5 Oligomerization and Enzymatic Activity” (J Med Chem, 2021).
Activity calls are given as the source filed them. No cut-off for these calls is given here. Where a SMILES comes first, the peptide text is derived from it. Bridges are numbered along the chain shown (N, C = ends).

Key:
[1] = biological target: T1, L-lactate dehydrogenase A chain (Homo sapiens, UniProt P00338); experiment: Binding affinity to recombinant full length N-terminal His-tagged human LDHA expressed in Escherichia coli at 12 nM measured after 2 hrs by Alexa Fluor 488 based fluorescence polarization assay relative to control
Procedure, shortened: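 Direct binding FP: LDH5 two-fold serial dilution from 3.375 µM in 0.01 M phosphate pH 7.4, 1 mM EDTA. Held 2 min in glycine pH 2.5, then labeled peptide added (final 12 nM) in 0.25 M phosphate pH 7.6, 1 mM EDTA. Incubated 2 h at RT. FP read at ex 485/em 520 nm. Saturation signal fitted by non-linear regression and set as 100% binding.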

[2] = biological target: T1, L-lactate dehydrogenase A chain; experiment: Binding affinity to recombinant full length N-terminal His-tagged human LDHA expressed in Escherichia coli assessed as reduction in fluorecence polarization measured after 2 hrs by Alexa Fluor 488 based fluorescence polarization assay
Procedure, shortened: (§1)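 Competition FP: LDH5 held 2 min in 0.1 M glycine pH 2.5, then inhibitor added at the reassociation step with Alexa488-labeled cGm peptide (final 12 nM) in 0.25 M phosphate pH 7.6, 1 mM EDTA, with 152.5 nM LDH5. Incubated 2 h at room temperature. FP read at ex 485/em 520 nm. 100% set by probe plus LDH5 alone.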

[3] = biological target: T1, L-lactate dehydrogenase A chain; experiment: Binding affinity to recombinant full length N-terminal His-tagged human LDHA expressed in Escherichia coli at up to 100 uM measured after 2 hrs by Alexa Fluor 488 based fluorescence polarization assay; conditions: dose microM <=100, time 2.0 hrs; procedure, shortened: as §1
[4] = biological target: T1, L-lactate dehydrogenase A chain; experiment: Binding affinity to recombinant full length N-terminal His-tagged human LDHA expressed in Escherichia coli assessed as reduction in fluorecence polarization at up to 10000 nM measured after 2 hrs by Alexa Fluor 488 based fluorescence polarization assay; conditions: dose nM <=10000, time 2.0 hrs; procedure, shortened: as §1
[5] = biological target: T1, L-lactate dehydrogenase A chain; experiment: Inhibition of recombinant full length N-terminal His-tagged human LDHA oligomerization expressed in Escherichia coli at 150 uM at pH 2.5 to 7.4 measured after 2 hrs by SDS-PAGE analysis
Procedure, shortened: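 Oligomer state: LDHA (1.3 µM) acidified 2 min with 0.1 M glycine pH 2.5, then peptide added in 0.25 M phosphate pH 7.6, 1 mM EDTA, for 2 h at RT. Cross-linked with glutaraldehyde (5% stock), heated 3 min at 85 °C in LDS buffer, and run on 4–12% Bis-Tris gel in MES buffer.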

Activity [1] [%]	Activity [2]	Activity [3]	Activity [4]	inhibition [5]	Structure (SMILES)
50	Dose-Dependent Effect	Active			CC(C)C[C@@H]1NC(=O)[C@H](CCCNC(=N)N)NC(=O)[C@H](CCCNC(=N)N)NC(=O)[C@@H](NC(=O)[C@@H](N)CCCCN)CSSC[C@@H](C(=O)N[C@@H](CCCNC(=N)N)C(=O)NCC(=O)N[C@@H](CCCNC(=N)N)C(=O)O)NC(=O)[C@H](Cc2ccc(O)cc2)NC(=O)[C@H]([C@@H](C)O)NC(=O)[C@H](C(C)C)NC(=O)[C@@H]2CSSC[C@H](NC1=O)C(=O)N[C@@H](Cc1ccc(O)cc1)C(=O)N[C@@H](CCCNC(=N)N)C(=O)N[C@@H](CCC(N)=O)C(=O)N[C@@H](CCCNC(=N)N)C(=O)N2 (H-KCRRLCYRQRCVTYCRGR-OH; disulfide 2-15, 6-11)
			inactive	inactive	O=C1N[C@](c2ccc(N3CCOCC3)cc2)(c2ccsc2)CC(O)=C1Sc1ccccc1Cl
